Measurements: ChEMBL document CHEMBL1154369, “Betulin-derived compounds as inhibitors of alphavirus replication” (J Nat Prod, 2009)
pIC50: −log10 of the molar value. The source made the active and inactive calls. No cut-off for these calls is given here.

Assays:
[1] = Cytotoxicity against human HuH7 cells assessed as cell viability at 500 uM after 24 hrs; assay type: cell-based, Huh-7; conditions: read-out: Activity
Procedure, shortened: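 Huh-7 human hepatocellular carcinoma cells exposed 24 h to derivative at 500 µM in an extended cytotoxicity analysis. Viability measured as intracellular ATP content and reported as surviving fraction.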

Semliki Forest virus [2] = assay: Antiviral activity against SFV infected in BHK cells assessed as surviving virus fraction at 50 uM after 14 hrs by luciferase reporter gene assay; assay type: functional; set-up: scale not given here
[3] = Cytotoxicity against human HuH7 cells assessed as cell viability at 50 uM after 24 hrs
Semliki Forest virus [4] = assay: Antiviral activity against SFV infected in BHK cells after 14 hrs by luciferase reporter gene assay; assay type: functional, organism-based; conditions: for pIC50: read-out: IC50; for IC50: read-out: pIC50 (converted)
Procedure, shortened: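 SFV-Rluc reporter virus from infectious cDNA clone; BHK-21 cells infected at low multiplicity (0.001 PFU/cell) and incubated 14 h, spanning over 2 infectious cycles. Serial dilutions of each derivative tested. Luciferase read-out as surviving virus fraction. IC50 from a sigmoidal dose-response fit; means ± SD, n = 6. 3′-Amino-3′-deoxyadenosine (20 µM) served as screen positive control.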

Semliki Forest virus [5] = assay: Antiviral activity against SFV infected in BHK cells assessed as decrease in surviving virus fraction at 50 uM treated during time of viral adsorption for 1 hr measured after 5 hrs by luciferase reporter gene assay; assay type: functional, organism-based
Procedure, shortened: (§1)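 Time-of-addition run with SFV-Rluc at high multiplicity (5 PFU/cell) in BHK-21 cultures, covering a single replication cycle. Compound present throughout (0-5 h), only during adsorption (0-1 h), at 1-5 h, or at 2-5 h. Surviving fraction is the remaining Renilla luciferase activity, read at 5 h per legend (4.5 h in text); means ± SD, n = 4.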

Semliki Forest virus [6] = assay: Antiviral activity against SFV infected in BHK cells assessed as decrease in surviving virus fraction at 200 uM treated 1 hr after viral adsorption measured after 5 hrs by luciferase reporter gene assay; assay type: functional, organism-based; procedure, shortened: as §1
Sindbis virus = assay: Antiviral activity against Sindbis virus infected in BHK cells assessed as inhibition of RNA synthesis after 14 hrs by [3H]uridine incorporation assay; assay type: functional, organism-based; conditions: for pIC50: read-out: IC50; for IC50: read-out: pIC50 (converted)
Procedure, shortened: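 Sindbis virus from infectious cDNA clone grown in BHK-21 cells. Viral RNA synthesis rate measured by [3H]-uridine labeling. Serial compound dilutions from 16 pM to 50 µM. IC50 from nonlinear regression to sigmoidal dose-response curves; means ± SD, n = 4.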

Semliki Forest virus [7] = assay: Antiviral activity against SFV infected in BHK cells assessed as decrease in surviving virus fraction at 200 uM treated during time of viral adsorption for 1 hr measured after 5 hrs by luciferase reporter gene assay; assay type: functional, organism-based; procedure, shortened: as §1
Semliki Forest virus [8] = assay: Antiviral activity against SFV infected in BHK cells assessed as surviving virus fraction at 50 uM after 14 hrs by luciferase reporter gene assay in presence of 50 ug/ml guanosine; assay type: functional, organism-based
Semliki Forest virus [9] = assay: Antiviral activity against SFV infected in BHK cells assessed as decrease in surviving virus fraction at 50 uM treated 1 hr after viral adsorption measured after 5 hrs by luciferase reporter gene assay; assay type: functional, organism-based; procedure, shortened: as §1
Semliki Forest virus [10] = assay: Antiviral activity against SFV infected in BHK cells assessed as decrease in surviving virus fraction at 50 uM treated 2 hr after viral adsorption measured after 5 hrs by luciferase reporter gene assay; assay type: functional, organism-based; procedure, shortened: as §1
Semliki Forest virus [11] = assay: Antiviral activity against SFV infected in BHK cells assessed as decrease in surviving virus fraction at 200 uM treated 2 hr after viral adsorption measured after 5 hrs by luciferase reporter gene assay; assay type: functional, organism-based; procedure, shortened: as §1
Semliki Forest virus [12] = assay: Antiviral activity against SFV infected in BHK cells assessed as surviving virus fraction at 200 uM after 14 hrs by luciferase reporter gene assay in presence of 50 ug/ml guanosine; assay type: functional, organism-based

SMILES	viability at 24 h, 500 µM [1] [%]	Activity (Semliki Forest virus [2]) [%]	viability at 24 h, 50 µM [3] [%]	pIC50 (Semliki Forest virus [4])	IC50 (Semliki Forest virus [4]) [µM]	Activity (Semliki Forest virus [5])	Activity (Semliki Forest virus [6])	pIC50 (Sindbis virus)	IC50 (Sindbis virus) [µM]	Activity (Semliki Forest virus [7])	Activity (Semliki Forest virus [8])	Activity (Semliki Forest virus [9])	Activity (Semliki Forest virus [10])	Activity (Semliki Forest virus [11])	Activity (Semliki Forest virus [12])
C=C(C)[C@@H]1CC[C@]2(COC(C)=O)CC[C@]3(C)[C@H](CC[C@@H]4[C@@]5(C)CC[C@H](O)C(C)(C)[C@@H]5CC[C@]43C)[C@@H]12	> 80	3	87	4.92	12	–	–	–	–	–	–	–	–	–	–
C=C(C)[C@@H]1CC[C@]2(COC(C)=O)CC[C@]3(C)[C@H](CC[C@@H]4[C@@]5(C)CCC(=O)C(C)(C)[C@@H]5CC[C@]43C)[C@@H]12	> 80	11	83	4.31	47.9	–	–	–	–	–	–	–	–	–	–
CC(=O)OC[C@]12CC[C@]3(C(C)C)C1=C1[C@H](C[C@@H]4[C@@]5(C)CC[C@H](OC(C)=O)C(C)(C)[C@@H]5CC[C@@]4(C)[C@]1(C)CC2)n1c(=O)n(-c2cccc(Cl)c2)c(=O)n13	> 80	1	95	4.66	22.4	–	–	–	–	–	–	–	–	–	–
C=C(C)[C@@H]1CC[C@]2(COC3CCCCO3)CC[C@]3(C)[C@H](CC[C@@H]4[C@@]5(C)CC[C@H](OC(C)=O)C(C)(C)[C@@H]5CC[C@]43C)[C@@H]12 (stereo not given in full)	> 80	10	91	4.61	24.5	–	–	–	–	–	–	–	–	–	–
C=C(C)[C@@H]1CC[C@]2(COC3CCCCO3)CC[C@]3(C)[C@H](CC[C@@H]4[C@@]5(C)CC[C@H](O)C(C)(C)[C@@H]5CC[C@]43C)[C@@H]12 (stereo not given in full)	> 80	11	92	4.76	17.4	inactive	Active	5.72	1.91	inactive	Active	Active	Active	–	–
CC(=O)OC[C@]12CCC(C(C)C)=C1[C@H]1CC[C@@H]3[C@@]4(C)CC[C@H](OC(C)=O)C(C)(C)[C@@H]4CC[C@@]3(C)[C@]1(C)CC2	> 80	15	87	4.36	42.7	–	–	–	–	–	–	–	–	–	–
C=C(C)[C@@H]1CC[C@]2(C(=O)O)CC[C@]3(C)[C@H](CC[C@@H]4[C@@]5(C)CC[C@H](O)C(C)(C)[C@@H]5CC[C@]43C)[C@@H]12 [BETULINIC ACID]	> 80	18	123	4.84	14.5	inactive	Active	6.30	0.457	inactive	Active	Active	Active	Active	–
NC(=O)c1ncn([C@@H]2O[C@H](CO)[C@@H](O)[C@H]2O)n1 [RIBAVIRIN]	–	–	–	4.02	95.5	–	–	–	–	–	–	–	–	–	inactive
CCCCn1c(=O)n2n(c1=O)[C@]1(C(C)C)CC[C@]3(COC(C)=O)CC[C@]4(C)C(=C31)[C@@H]2C[C@@H]1[C@@]2(C)CC[C@H](OC(C)=O)C(C)(C)[C@@H]2CC[C@]14C	> 80	19	81	4.42	38	–	–	–	–	–	–	–	–	–	–
